Format in all cases: ADME, organism-based
Data set [1] can be described thus: Volume of distribution at steady state in Sprague-Dawley rat at 2 mg/kg, iv. The following applies: in vivo, read-out: Vdss. The gist of the method:
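Sprague-Dawley rats dosed intravenously at 2 mg/kg in 100% DMSO. Plasma clearance, steady-state volume of distribution and terminal half-life derived from the plasma concentration-time profile.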

Data set [2] in a line: Cmax in Sprague-Dawley rat at 10 mg/kg, po after 4 hrs. Also on record: dose 10 mg/kg, route oral. The following applies: in vivo. The gist of the method: (§1)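 Sprague-Dawley rats given one 10 mg/kg oral dose in 1% Tween 80, 2% HPMC, 97% water. Plasma drug levels followed over time, giving Cmax, time to Cmax and AUC. Free concentration derived using the fraction unbound from rapid equilibrium dialysis.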

Data set [3] can be described thus: AUC in Sprague-Dawley rat at 10 mg/kg, po. The following applies: in vivo. The gist of the method: as §1
The nature of data set [4]: Oral bioavailability in Sprague-Dawley rat at 10 mg/kg. To be noted: in vivo.
The subject of the next data set is Rattus norvegicus. Kind of data set: Free plasma concentration in Sprague-Dawley rat at 10 mg/kg, po after 4 hrs. The following applies: in vivo. The essentials: as §1

The source of these data is ChEMBL document CHEMBL3576811, “Small Molecule Disruptors of the Glucokinase-Glucokinase Regulatory Protein Interaction: 5. A Novel Aryl Sulfone Series, Optimization Through Conformational Analysis” (J Med Chem, 2015).

Broadly, the Cmax is the peak of the concentration-time curve. One may read the AUC as the area under the concentration-time curve, a measure of exposure. In general, bioavailability refers to the share of a dose that reaches the circulation, judged against a reference dose that is usually intravenous. A higher bioavailability goes with much systemic uptake.

`C[C@](O)(CO)c1ccc(-c2ncc(S(=O)(=O)c3ccc(N)nc3)s2)c(Cl)c1`: in data set [1], the Vd worked out at 0.18 L/kg. This molecule gave a Cmax in data set [2] of 57.6 µM. Also, the AUC in data set [3] is 568 µM·h. This molecule also displayed a bioavailability in data set [4] of 82%. Further, in the data set with Rattus norvegicus, the “Cp(f)” value amounted to 0.43 µM.
